Test results from ChEMBL document CHEMBL4261531, “Synthesis of thioether andrographolide derivatives and their inhibitory effect against cancer cells” (Medchemcomm, 2017).

Tests used:
[1] = system: PC-3; assay: Growth inhibition of human PC3 cells after 48 hrs by MTT assay; format: functional, cell-based; conditions: PC-3, 48 h
Summary of the method: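 PC-3 human prostate cancer cells exposed to compounds, with viability read by MTT assay; taxol served as the positive control.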

[2] = system: A549; assay: Growth inhibition of human A549 cells after 48 hrs by MTT assay; format: functional, cell-based; conditions: A549, 48 h
[3] = system: MDA-MB-231; assay: Growth inhibition of human MDA-MB-231 cells after 48 hrs by MTT assay; format: functional, cell-based; conditions: MDA-MB-231, 48 h
[4] = system: MCF7; assay: Growth inhibition of human MCF7 cells after 48 hrs by MTT assay; format: functional, cell-based; conditions: MCF7, 48 h
[5] = system: Vero; assay: Cytotoxicity against African green monkey Vero cells at 100 uM after 48 hrs by MTT assay; format: cell-based; conditions: chlorocebus sabaeus

Row | Structure (SMILES) | IC50 [1] [µM] | further results
1 | C=C1CC[C@@H]2[C@](C)(CO)[C@H](O)CC[C@@]2(C)[C@@H]1CC(Sc1ccc([N+](=O)[O-])cc1)C1=CCOC1=O (some centres undefined) | 17 | –
2 | C=C1CC[C@@H]2[C@](C)(CO)[C@H](O)CC[C@@]2(C)[C@@H]1C/C=C1/C(=O)OC[C@H]1OC(=O)CSc1ccc(C)cc1 | 27 | –
3 | C=C1CC[C@@H]2[C@]3(C)COC(C)(C)O[C@@H]3CC[C@@]2(C)[C@@H]1CC(Sc1ccc(C)cc1)C1=CCOC1=O (some centres undefined) | 23 | –
4 | C=C1CC[C@@H]2[C@](C)(CO)[C@H](O)CC[C@@]2(C)[C@@H]1C/C=C1/C(=O)OC[C@H]1OC(=O)CSc1ccc([N+](=O)[O-])cc1 | 17 | –
5 | C=C1CC[C@@H]2[C@](C)(CO)[C@H](O)CC[C@@]2(C)[C@@H]1CC(Sc1ccc(F)cc1)C1=CCOC1=O (some centres undefined) | 16 | –
6 | C=C1CC[C@@H]2[C@]3(C)COC(C)(C)O[C@@H]3CC[C@@]2(C)[C@@H]1C/C=C1/C(=O)OC[C@H]1OC(=O)CCCSc1ccc([N+](=O)[O-])cc1 | 17 | –
7 | C=C1CC[C@@H]2[C@](C)(CO)[C@H](O)CC[C@@]2(C)[C@@H]1CC(Sc1ccc(C)cc1)C1=CCOC1=O (some centres undefined) | 29 | –
8 | C=C1CC[C@@H]2[C@](C)(CO)[C@H](O)CC[C@@]2(C)[C@@H]1CC(Sc1ccccn1)C1=CCOC1=O (some centres undefined) | 18 | –
9 | C=C1CC[C@@H]2[C@](C)(CO)[C@H](O)CC[C@@]2(C)C1C/C=C1/C(=O)OC[C@H]1OC(=O)CCCSc1ccc(OC)cc1 (single isomer, unassigned) | 19 | –
10 | C=C1CC[C@@H]2[C@]3(C)COC(C)(C)O[C@@H]3CC[C@@]2(C)[C@@H]1C[C@@H](Sc1cccs1)C1=CCOC1=O | 20 | –
11 | C=C1CC[C@@H]2[C@]3(C)COC(C)(C)O[C@@H]3CC[C@@]2(C)[C@@H]1C/C=C1/C(=O)OC[C@H]1OC(=O)CSc1cccs1 | 15 | –
12 | C=C1CC[C@@H]2[C@]3(C)COC(C)(C)O[C@@H]3CC[C@@]2(C)[C@@H]1C/C=C1/C(=O)OC[C@H]1OC(=O)CCCSc1ccc(OC)cc1 | 18 | –
13 | C=C1CC[C@@H]2[C@](C)(CO)[C@H](O)CC[C@@]2(C)[C@@H]1CC(Sc1ccccc1)C1=CCOC1=O (some centres undefined) | 14 | –
14 | C=C1CC[C@@H]2[C@](C)(CO)[C@H](O)CC[C@@]2(C)[C@@H]1CC(Sc1ccc(OC)cc1)C1=CCOC1=O (some centres undefined) | 15 | –
15 | C=C1CC[C@@H]2[C@](C)(CO)[C@H](O)CC[C@@]2(C)C1C/C=C1/C(=O)OC[C@H]1OC(=O)CCCSc1ccc([N+](=O)[O-])cc1 (single isomer, unassigned) | 17 | –
16 | C=C1CC[C@@H]2[C@](C)(CO)[C@H](O)CC[C@@]2(C)[C@@H]1C/C=C1/C(=O)OC[C@H]1OC(=O)CSc1cccs1 | 18 | –
17 | C=C1CC[C@@H]2[C@](C)(CO)[C@H](O)CC[C@@]2(C)C1C/C=C1/C(=O)OC[C@H]1OC(=O)CCCSc1cccs1 (single isomer, unassigned) | 16 | –
18 | C=C1CC[C@@H]2[C@](C)(CO)[C@H](O)CC[C@@]2(C)[C@@H]1CC(Sc1cccs1)C1=CCOC1=O (some centres undefined) | 15 | –
19 | C=C1CC[C@@H]2[C@](C)(CO)[C@H](O)CC[C@@]2(C)C1C/C=C1/C(=O)OC[C@H]1OC(=O)CCCSc1ccc(C)cc1 (single isomer, unassigned) | 16 | –
20 | C=C1CC[C@@H]2[C@](C)(CO)[C@H](O)CC[C@@]2(C)C1C/C=C1/C(=O)OC[C@H]1OC(=O)CCCSc1ccccn1 (single isomer, unassigned) | 14 | –
21 | C=C1CC[C@@H]2[C@](C)(CO)[C@H](O)CC[C@@]2(C)[C@@H]1C/C=C1/C(=O)OC[C@H]1O [ANDROGRAPHOLIDE] | 30 | –
22 | C=C1CC[C@@H]2[C@]3(C)COC(C)(C)O[C@@H]3CC[C@@]2(C)[C@@H]1CC(Sc1ccc(OC)cc1)C1=CCOC1=O (some centres undefined) | 17 | –

Continued, in another order:

Row | IC50 [1] [µM] | Structure (SMILES) | further results
23 | 12 | C=C1CC[C@@H]2[C@]3(C)COC(C)(C)O[C@@H]3CC[C@@]2(C)[C@@H]1CC(Sc1ccccc1)C1=CCOC1=O (some centres undefined) | –
24 | 9 | C=C1CC[C@@H]2[C@]3(C)COC(C)(C)O[C@@H]3CC[C@@]2(C)[C@@H]1C[C@H](Sc1cccs1)C1=CCOC1=O | IC50 [2]: 20 µM; IC50 [3]: 8 µM; IC50 [4]: 5 µM; Activity [5]: Non-Toxic
25 | 12 | C=C1CC[C@@H]2[C@]3(C)COC(C)(C)O[C@@H]3CC[C@@]2(C)[C@@H]1CC(Sc1ccc([N+](=O)[O-])cc1)C1=CCOC1=O (some centres undefined) | –
26 | 13 | C=C1CC[C@@H]2[C@]3(C)COC(C)(C)O[C@@H]3CC[C@@]2(C)[C@@H]1C/C=C1/C(=O)OC[C@H]1OC(=O)CCCSc1ccc(F)cc1 | –
27 | 14 | C=C1CC[C@@H]2[C@]3(C)COC(C)(C)O[C@@H]3CC[C@@]2(C)[C@@H]1C/C=C1/C(=O)OC[C@H]1OC(=O)CCCSc1ccc(C)cc1 | –
28 | 14 | C=C1CC[C@@H]2[C@](C)(CO)[C@H](O)CC[C@@]2(C)[C@@H]1CC(Sc1nccs1)C1=CCOC1=O (some centres undefined) | –
29 | 12 | C=C1CC[C@@H]2[C@](C)(CO)[C@H](O)CC[C@@]2(C)C1C/C=C1/C(=O)OC[C@H]1OC(=O)CCCSc1ccc(F)cc1 (single isomer, unassigned) | –
30 | 9 | C=C1CC[C@@H]2[C@]3(C)COC(C)(C)O[C@@H]3CC[C@@]2(C)[C@@H]1C/C=C1/C(=O)OC[C@H]1OC(=O)CCCSc1ccccn1 | IC50 [2]: 23 µM; IC50 [3]: 6 µM; IC50 [4]: 0.6 µM; Activity [5]: Non-Toxic
31 | 7 | CC(=O)O[C@H]1C(=O)[C@@]2(C)[C@H]([C@H](OC(=O)c3ccccc3)[C@]3(O)C[C@H](OC(=O)[C@H](O)[C@@H](NC(=O)c4ccccc4)c4ccccc4)C(C)=C1C3(C)C)[C@]1(OC(C)=O)CO[C@@H]1C[C@@H]2O [PACLITAXEL] | –
32 | 9 | C=C1CC[C@@H]2[C@]3(C)COC(C)(C)O[C@@H]3CC[C@@]2(C)[C@@H]1C/C=C1/C(=O)OC[C@H]1OC(=O)CSc1ccc([N+](=O)[O-])cc1 | IC50 [2]: 11 µM; IC50 [3]: 19 µM; IC50 [4]: 10 µM; Activity [5]: Non-Toxic
33 | 14 | C=C1CC[C@@H]2[C@](C)(CO)[C@H](O)CC[C@@]2(C)[C@@H]1C/C=C1/C(=O)OC[C@H]1OC(=O)CSc1ccc(F)cc1 | –
34 | 7 | C=C1CC[C@@H]2[C@](C)(CO)[C@H](O)CC[C@@]2(C)[C@@H]1CC(Sc1ncccn1)C1=CCOC1=O (some centres undefined) | IC50 [2]: 9 µM; IC50 [3]: 16 µM; IC50 [4]: 23 µM; Activity [5]: Non-Toxic
35 | 14 | C=C1CC[C@@H]2[C@]3(C)COC(C)(C)O[C@@H]3CC[C@@]2(C)[C@@H]1CC(Sc1ccccn1)C1=CCOC1=O (some centres undefined) | –
36 | 10 | C=C1CC[C@@H]2[C@]3(C)COC(C)(C)O[C@@H]3CC[C@@]2(C)[C@@H]1CC(Sc1nccs1)C1=CCOC1=O (some centres undefined) | IC50 [2]: 31 µM; IC50 [3]: 12 µM; IC50 [4]: 3 µM; Activity [5]: Non-Toxic
37 | 7 | C=C1CC[C@@H]2[C@]3(C)COC(C)(C)O[C@@H]3CC[C@@]2(C)[C@@H]1CC(Sc1ncccn1)C1=CCOC1=O (some centres undefined) | IC50 [2]: 20 µM; IC50 [3]: 9 µM; IC50 [4]: 7 µM; Activity [5]: Non-Toxic
38 | 9 | C=C1CC[C@@H]2[C@]3(C)COC(C)(C)O[C@@H]3CC[C@@]2(C)[C@@H]1C/C=C1/C(=O)OC[C@H]1OC(=O)CCCSc1cccs1 | IC50 [2]: 25 µM; IC50 [3]: 10 µM; IC50 [4]: 0.7 µM; Activity [5]: Non-Toxic
39 | 11 | C=C1CC[C@@H]2[C@]3(C)COC(C)(C)O[C@@H]3CC[C@@]2(C)[C@@H]1C/C=C1/C(=O)OC[C@H]1OC(=O)CSc1ccc(C)cc1 | –
40 | 13 | C=C1CC[C@@H]2[C@]3(C)COC(C)(C)O[C@@H]3CC[C@@]2(C)[C@@H]1CC(Sc1ccc(F)cc1)C1=CCOC1=O (some centres undefined) | –
41 | 13 | C=C1CC[C@@H]2[C@](C)(CO)[C@H](O)CC[C@@]2(C)[C@@H]1C/C=C1/C(=O)OCC1OC(=O)CSc1ccc(F)cc1 (some centres undefined) | –
